Data: article PMC3536955 (Osteoporosis International, 2012)

What was measured:
Format in all cases: in vivo, postmenopausal Japanese women
P1NP = assay: Bone formation marker serum P1NP; settings: 4 to 15 days; 56.5 μg single s.c.; n = 10
Method in brief: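 Randomised, double-blind, placebo-controlled trial in women aged 60–79 y. A single s.c. dose was given at 0800 h after baseline sampling. Serum was drawn 15–720 min post-dose and on mornings of days 2, 4, 6, 8, 11, 13 and 15. P1NP was measured by radioimmunoassay (inter-assay CV 2.7–5.0 %), with each subject's samples in one batch. Median baseline and follow-up distribution were reported.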

[1] = tested on: Serum cross-linked N-telopeptide of type I collagen (NTX); assay: Bone resorption marker serum NTX; settings: n = 10
Method in brief: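 Serum NTX was measured by ELISA (inter-assay CV 6.9–11.1 %), with all of a participant's samples run together. The trial was a placebo-controlled, double-blind, single-centre study in postmenopausal women aged 60–79 y, each given one s.c. injection after 0800 h baseline sampling. Blood was taken at 15–720 min and on mornings of days 2–15. Baseline median and follow-up distribution were tabulated.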

[2] = tested on: urinary cross-linked C-telopeptide of type I collagen (CTX); assay: Bone resorption marker urinary CTX; settings: n = 10
Method in brief: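 Urine was collected at baseline (0800 h), at 120, 240, 360 and 720 min after a single s.c. injection, and on mornings of days 2, 4, 6, 8, 11, 13 and 15. Subjects were postmenopausal women aged 60–79 y in a randomised, double-blind, placebo-controlled design. CTX was measured by ELISA (inter-assay CV 2.4–9.0 %), with each participant's samples in one batch. Median and distribution were summarised.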

[3] = Safety: adverse events after injection
Method in brief: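 Adverse events were recorded after a single s.c. injection of drug or identical-looking placebo in a randomised, double-blind study of postmenopausal women aged 60–79 y, with 10 per group. Events and abnormal laboratory changes were coded by MedDRA/J version 9.0 by system organ class and preferred term, and classified as adverse drug reactions where applicable. Follow-up lasted until day 15.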

[4] = 4 to 15 days, 28.2 μg single s.c.
[5] = 4 to 15 days, 56.5 μg single s.c.

## CC[C@H](C)[C@H](NC(=O)[C@H](CCC(=O)O)NC(=O)[C@H](CO)NC(=O)[C@@H](NC(=O)[C@@H](N)CO)C(C)C)C(=O)N[C@@H](CCC(N)=O)C(=O)N[C@@H](CC(C)C)C(=O)N[C@@H](CCSC)C(=O)N[C@@H](Cc1cnc[nH]1)C(=O)N[C@@H](CC(N)=O)C(=O)N[C@@H](CC(C)C)C(=O)NCC(=O)N[C@@H](CCCCN)C(=O)N[C@@H](Cc1cnc[nH]1)C(=O)N[C@@H](CC(C)C)C(=O)N[C@@H](CC(N)=O)C(=O)N[C@@H](CO)C(=O)N[C@@H](CCSC)C(=O)N[C@@H](CCC(=O)O)C(=O)N[C@@H](CCCN=C(N)N)C(=O)N[C@H](C(=O)N[C@@H](CCC(=O)O)C(=O)N[C@@H](Cc1c[nH]c2ccccc12)C(=O)N[C@@H](CC(C)C)C(=O)N[C@@H](CCCN=C(N)N)C(=O)N[C@@H](CCCCN)C(=O)N[C@@H](CCCCN)C(=O)N[C@@H](CC(C)C)C(=O)N[C@@H](CCC(N)=O)C(=O)N[C@@H](CC(=O)O)C(=O)N[C@H](C(=O)N[C@@H](Cc1cnc[nH]1)C(=O)N[C@@H](CC(N)=O)C(=O)N[C@@H](Cc1ccccc1)C(=O)O)C(C)C)C(C)C [teriparatide]
P1NP
  Serum P1NP, Max: 118.0 ng/mL
  Serum P1NP, Median: 56.9 ng/mL
  Serum P1NP, Min: 18.3 ng/mL
[1]; 2 to 24 h, 28.2 μg single s.c.
  Serum NTX, Max: 21.7 nM BCE/L
  Serum NTX, Median: 14.2 nM BCE/L
  Serum NTX, Min: 9.2 nM BCE/L
[1]; 2 to 24 h, 56.5 μg single s.c.
  Serum NTX, Max: 27.7 nM BCE/L
  Serum NTX, Median: 13.8 nM BCE/L
  Serum NTX, Min: 7.2 nM BCE/L
[1]; [4]
  Serum NTX, Max: 20.4 nM BCE/L
  Serum NTX, Median: 13.2 nM BCE/L
  Serum NTX, Min: 7.2 nM BCE/L
[1]; [5]
  Serum NTX, Max: 20.6 nM BCE/L
  Serum NTX, Median: 10.7 nM BCE/L
  Serum NTX, Min: 7.5 nM BCE/L
[2]; 2 to 24 h, 28.2 μg single s.c.
  Urinary CTX, Max: 958.0 µg/mmol
  Urinary CTX, Median: 402.5 µg/mmol
  Urinary CTX, Min: 192.0 µg/mmol
[2]; 2 to 24 h, 56.5 μg single s.c.
  Urinary CTX, Max: 1190.0 µg/mmol
  Urinary CTX, Median: 508.5 µg/mmol
  Urinary CTX, Min: 238.0 µg/mmol
[2]; [4]
  Urinary CTX, Max: 655.0 µg/mmol
  Urinary CTX, Median: 351.0 µg/mmol
  Urinary CTX, Min: 106.0 µg/mmol
[2]; [5]
  Urinary CTX, Max: 972.0 µg/mmol
  Urinary CTX, Median: 351.0 µg/mmol
  Urinary CTX, Min: 142.0 µg/mmol
[3]; 28.2 μg single s.c., n = 10
  Any adverse event: 10 (100) n (%)
  Decreased appetite: 1 (10) n (%)
  Decreased blood pressure: 1 (10) n (%)
  Erythema: 1 (10) n (%)
  Muscle spasms: 1 (10) n (%)
  Palpitations: 1 (10) n (%)
  Positional vertigo: 1 (10) n (%)
  Rhinorrhea: 1 (10) n (%)
  Somnolence: 1 (10) n (%)
  Vomiting: 1 (10) n (%)
[3]; 56.5 μg single s.c., n = 10
  Any adverse event: 10 (100) n (%)
  Conjunctival hyperemia: 1 (10) n (%)
  Decreased appetite: 1 (10) n (%)
  Eye pain: 1 (10) n (%)
  Headache: 3 (30) n (%)
  Hot flashes: 1 (10) n (%)
  Nasopharyngitis: 1 (10) n (%)
  Nausea: 1 (10) n (%)
  Pharynx discomfort: 1 (10) n (%)
  Rhinorrhea: 1 (10) n (%)
  Somnolence: 5 (50) n (%)
  Vomiting: 1 (10) n (%)
[3]; 28.2 and 56.5 μg groups, most ADRs
  severity and outcome of ADRs: mild and resolved without intervention
[3]; throughout the study duration
  changes in laboratory values before or after administration: no significant changes
